Measurements published in ChEMBL document CHEMBL2157923, “1,3-Azoles from ortho-naphthoquinones: synthesis of aryl substituted imidazoles and oxazoles and their potent activity against Mycobacterium tuberculosis” (Bioorg Med Chem, 2012).
Values after ≈ are worked out from the molar mass of the structure shown. Active and inactive are the calls of the source. The calls are words filed in the database; no cut-off is given here.

Tests used:
[1] = system: Mycobacterium tuberculosis; test: Antimycobacterial activity against pan-susceptible Mycobacterium tuberculosis H37Rv ATCC 27294 after 7 days by resazurin microtitre assay; type: functional
Summary of the method: (§1)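 REMA MIC. Strains kept on Ogawa-Kudoh medium 14 days at 37 °C. Suspension vortexed and adjusted to McFarland tube 1 (3.2 × 10^6 cfu/mL), then diluted 1:20 in Middlebrook 7H9 with 10% OADC and glycerol. Compounds tested from 100 ug/mL down to 0.19 ug/mL. Incubated 7 days at 37 °C, resazurin added, 2 more days at 37 °C; colour change read.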

PBMC = test: Cytotoxicity against human PBMC after 72 hrs by alamar blue assay; type: cell-based
Summary of the method: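 Alamar Blue assay on human PBMC. Compounds at 0.048 to 25 µg/mL in DMSO (0.1%) added after 24 h and exposed 72 h. Resazurin added 24 h before the end. Absorbance read at 570 and 595 nm, medium blank subtracted, and % reduced computed with correction factor R0. Effect expressed as percentage of control.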

[2] = system: Mycobacterium tuberculosis; test: Antimycobacterial activity against pan-susceptible Mycobacterium tuberculosis H37Rv; type: functional; summary of the method: as §1

| SMILES | MIC ([1]; H37Rv ATCC 27294, 168 h) [µM] | IC50 (PBMC) [µg/mL] | also measured |
| --- | --- | --- | --- |
| CC1(C)CCc2c(c3ccccc3c3nc(-c4cccc(C#N)c4)oc23)O1 | 35.2 (≈ 12.5 µg/mL) |  |  |
| CC1(C)Cc2c(c3ccccc3c3nc(-c4ccccc4)[nH]c23)O1 | > 318 | > 25 |  |
| NNC(=O)c1ccncc1 [ISONIAZID] | ≤ 0.4 |  |  |
| CC1(C)CCc2c(c3ccccc3c3nc(-c4ccc(C#N)cc4)oc23)O1 | 17.6 (≈ 6.24 µg/mL) |  |  |
| CC1(C)CCc2c(c3ccccc3c3nc(-c4ccccc4C#N)oc23)O1 | 35.2 (≈ 12.5 µg/mL) |  |  |
| CC1(C)CCc2c(c3ccccc3c3nc(-c4cccc(F)c4)[nH]c23)O1 | 9 (≈ 3.12 µg/mL) | > 25 |  |
| CC1(C)CCc2c(c3ccccc3c3nc(-c4cccc([N+](=O)[O-])c4)[nH]c23)O1 |  | > 25 | MIC [1]: inactive |
| CC1(C)CCc2c(c3ccccc3c3nc(-c4ccc(Br)cc4)[nH]c23)O1 |  | > 25 | MIC [1]: inactive |
| CC1(C)CCc2c(c3ccccc3c3nc(-c4cnc5ccccc5c4)[nH]c23)O1 |  |  | MIC [1]: inactive |
| CC1(C)CCc2c(c3ccccc3c3nc(-c4ccccn4)[nH]c23)O1 | 75.9 (≈ 25 µg/mL) |  |  |
| CC1(C)CCc2c(c3ccccc3c3nc(-c4ccc(Cl)cc4)[nH]c23)O1 | 34.4 (≈ 12.5 µg/mL) | > 25 |  |
| CC1(C)CCc2c(c3ccccc3c3nc(-c4cccc(Br)c4)[nH]c23)O1 | 15.3 (≈ 6.23 µg/mL) | > 25 |  |
| CC1(C)CCc2c(c3ccccc3c3nc(-c4ccccc4[N+](=O)[O-])[nH]c23)O1 | 268 (≈ 100 µg/mL) | > 25 |  |
| CC1(C)CCc2c(c3ccccc3c3nc(-c4cccc(C(F)(F)F)c4)[nH]c23)O1 | 4 (≈ 1.59 µg/mL) |  |  |
| CC1(C)CCc2c(c3ccccc3c3nc(-c4cccnc4)[nH]c23)O1 |  |  | MIC [1]: inactive |
| CC1Cc2c(c3ccccc3c3nc(-c4ccc([N+](=O)[O-])cc4)oc23)O1 (stereo not drawn) | > 289 |  |  |
| CC1(C)CCc2c(c3ccccc3c3nc(-c4ccc(C(F)(F)F)cc4)[nH]c23)O1 |  |  | MIC [1]: inactive |
| CC1(C)CCc2c(c3ccccc3c3nc(-c4ccccc4)[nH]c23)O1 | > 304 | > 25 |  |

| SMILES | MIC ([1]; H37Rv ATCC 27294, 168 h) [µM] | IC50 (PBMC) [µg/mL] | also measured |
| --- | --- | --- | --- |
| Cc1ccc(-c2nc3c(o2)c2c(c4ccccc43)OC(C)(C)C2)cc1 | > 304 |  |  |
| CC1(C)CCc2c(c3ccccc3c3nc(-c4cc5ccccc5cn4)[nH]c23)O1 | 16.4 (≈ 6.22 µg/mL) | > 25 |  |
| CC1(C)CCc2c(c3ccccc3c3nc(-c4ccc([N+](=O)[O-])cc4)[nH]c23)O1 | 268 (≈ 100 µg/mL) |  |  |
| Cc1ccccc1-c1nc2c([nH]1)c1c(c3ccccc32)OC(C)(C)CC1 | 9 (≈ 3.08 µg/mL) |  |  |
| CC1(C)CCc2c(c3ccccc3c3nc(-c4ccc(C#N)cc4)[nH]c23)O1 |  | > 25 | MIC [1]: inactive |
| CC1(C)CCc2c(c3ccccc3c3nc(-c4cccc(C#N)c4)[nH]c23)O1 |  | > 25 | MIC [1]: inactive |
| CC1CC2=C(O1)c1ccccc1C(=O)C2=O (stereo not drawn) | 14.5 (≈ 3.11 µg/mL) |  |  |
| CC1(C)CCc2c(c3ccccc3c3nc(-c4ccccc4Br)[nH]c23)O1 | 7.6 (≈ 3.1 µg/mL) | > 25 |  |
| Cc1ccc(-c2nc3c([nH]2)c2c(c4ccccc43)OC(C)(C)C2)cc1 | > 304 |  |  |
| COc1ccccc1-c1nc2c([nH]1)c1c(c3ccccc32)OC(C)(C)CC1 | 17.4 (≈ 6.24 µg/mL) |  |  |
| CC1(C)Cc2c(c3ccccc3c3nc(-c4ccc([N+](=O)[O-])cc4)oc23)O1 | > 278 |  |  |
| C=CCC1Cc2c(c3ccccc3c3nc4ccccc4nc23)OC1(C)C (stereo not drawn) |  |  | MIC [2]: 0.78 µg/mL (≈ 2.2 µM) |
| CC1(C)CCc2c(c3ccccc3c3nc(-c4ccc(F)cc4)[nH]c23)O1 | 72.2 (≈ 25 µg/mL) | > 25 |  |
| CC1(C)CCc2c(c3ccccc3c3nc(-c4ccccc4C(F)(F)F)[nH]c23)O1 | 4 (≈ 1.59 µg/mL) |  |  |
| CC(C)CCc1c2[nH]c3ccccc3nc-2c2c(c1=O)CCCC2 |  |  | MIC [2]: ≤ 3 µg/mL |
| C=CCC1=C(O)C(=O)c2ccccc2C1=O | 467 (≈ 100 µg/mL) |  |  |
| CO[C@H]1/C=C/O[C@@]2(C)Oc3c(C)c(O)c4c(O)c(c(/C=N/N5CCN(C)CC5)c(O)c4c3C2=O)NC(=O)/C(C)=C\C=C\[C@H](C)[C@H](O)[C@@H](C)[C@@H](O)[C@@H](C)[C@H](OC(C)=O)[C@@H]1C [RIFAMPIN] | ≤ 0.1 |  |  |
